{
  "source": "ChEMBL document CHEMBL4261506",
  "about": "“Synthesis and biological evaluation of N-alkyl naphthoimidazoles derived from β-lapachone against Trypanosoma cruzi bloodstream trypomastigotes” (Medchemcomm, 2017)",
  "data": [
    {"system": "Trypanosoma cruzi", "experiment": "Trypanocidal activity against bloodstream trypomastigote stage of Trypanosoma cruzi Y isolated from parasite infected Swiss mouse assessed as induction of parasite lysis after 24 hrs by Neubauer chamber based cell counting method", "format": "functional, organism-based", "conditions": "not given", "in_short": "(§1)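 Y-strain bloodstream trypomastigotes at 5 × 10^6 cells per ml in DME medium plus 10% blood (some runs in DMES without blood), mixed 1:1 with compound diluted in DME at twice final concentration. DMSO final ≤0.1%. Incubated at 4 °C. Cells counted after 24 h; IC50 taken as the concentration giving 50% parasite lysis.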", "units": {"IC50": "µM"}, "values": [
      {"smiles": "Cc1ccc(-c2nc3c([nH]2)c2c(c4ccccc43)OC(C)(C)CC2)cc1", "IC50": 37.5}
    ]},
    {"system": "Trypanosoma cruzi", "experiment": "Trypanocidal activity against trypomastigote stage of Trypanosoma cruzi", "format": "functional, organism-based", "conditions": "not given", "in_short": "as §1", "units": {"IC50": "µM"}, "values": [
      {"smiles": "CC1(C)CCc2c(c3ccccc3c3nc(-c4ccccc4)[nH]c23)O1", "IC50": 37}
    ]},
    {"system": "not listed separately", "experiment": "Cytotoxicity against Swiss mouse peritoneal macrophages after 24 hrs by Prestoblue assay", "format": "cell-based, Peritoneal macrophage", "conditions": "read-out: LC50", "units": {"CC50 at 24 h": "µM"}, "values": [
      {"smiles": "CCCCCCn1cnc2c3c(c4ccccc4c21)OC(C)(C)CC3", "CC50 at 24 h": 117},
      {"smiles": "CCCCCCn1cnc2c3ccccc3c3c(c21)CCC(C)(C)O3", "CC50 at 24 h": 422}
    ]},
    {"system": "Trypanosoma cruzi", "experiment": "Trypanocidal activity against bloodstream trypomastigote stage of Trypanosoma cruzi Y assessed as induction of parasite lysis after 24 hrs by Neubauer chamber based cell counting method", "format": "functional, organism-based", "conditions": "not given", "in_short": "as §1", "units": {"IC50": "µM"}, "values": [
      {"smiles": "CC1(C)CCc2c(c3ccccc3c3nc(-c4ccc([N+](=O)[O-])cc4)[nH]c23)O1", "IC50": 250},
      {"smiles": "COc1ccccc1-c1nc2c([nH]1)c1c(c3ccccc32)OC(C)(C)CC1", "IC50": "> 6500"},
      {"smiles": "CC1(C)CCc2c(c3ccccc3c3nc(-c4ccc(C(F)(F)F)cc4)[nH]c23)O1", "IC50": 250},
      {"smiles": "CC1(C)CCc2c(c3ccccc3c3nc(-c4cccs4)[nH]c23)O1", "IC50": 170},
      {"smiles": "Cc1cccc(-c2nc3c([nH]2)c2c(c4ccccc43)OC(C)(C)CC2)c1", "IC50": 37.5},
      {"smiles": "CCCCCCCCn1cnc2c3ccccc3c3c(c21)CCC(C)(C)O3", "IC50": 180},
      {"smiles": "CC1(C)CCc2c(c3ccccc3c3nc[nH]c23)O1", "IC50": 89.5},
      {"smiles": "CCCCCCn1cnc2c3c(c4ccccc4c21)OC(C)(C)CC3", "IC50": 42.5},
      {"smiles": "CC1(C)CCc2c(c3ccccc3c3nc(-c4ccc(Cl)cc4Cl)[nH]c23)O1", "IC50": "> 4000"},
      {"smiles": "CCCn1cnc2c3ccccc3c3c(c21)CCC(C)(C)O3", "IC50": 172},
      {"smiles": "CC1(C)CCc2c(c3ccccc3c3nc(-c4ccccc4C#N)[nH]c23)O1", "IC50": "> 6500"},
      {"smiles": "CCCCn1cnc2c3c(c4ccccc4c21)OC(C)(C)CC3", "IC50": 106},
      {"smiles": "CCCCCCCn1cnc2c3c(c4ccccc4c21)OC(C)(C)CC3", "IC50": 407},
      {"smiles": "CC1(C)CCc2c(c3ccccc3c3nc(-c4c(Cl)cccc4Cl)[nH]c23)O1", "IC50": 2120},
      {"smiles": "CCCCCCCCn1cnc2c3c(c4ccccc4c21)OC(C)(C)CC3", "IC50": 376},
      {"smiles": "CCCCCCCCCn1cnc2c3ccccc3c3c(c21)CCC(C)(C)O3", "IC50": 295},
      {"smiles": "CCCCCCCCCCCCn1cnc2c3c(c4ccccc4c21)OC(C)(C)CC3", "IC50": "> 500"},
      {"smiles": "CCCCCn1cnc2c3ccccc3c3c(c21)CCC(C)(C)O3", "IC50": 124},
      {"smiles": "CC1(C)CCc2c(c3ccccc3c3nc(-c4cccc5ccccc45)[nH]c23)O1", "IC50": 1680},
      {"smiles": "COc1cc(-c2nc3c([nH]2)c2c(c4ccccc43)OC(C)(C)CC2)ccc1O", "IC50": 252},
      {"smiles": "CCCCCCCCCn1cnc2c3c(c4ccccc4c21)OC(C)(C)CC3", "IC50": 195},
      {"smiles": "CCCCCCn1cnc2c3ccccc3c3c(c21)CCC(C)(C)O3", "IC50": 31.5},
      {"smiles": "CCCCn1cnc2c3ccccc3c3c(c21)CCC(C)(C)O3", "IC50": 123},
      {"smiles": "COc1ccc(-c2nc3c([nH]2)c2c(c4ccccc43)OC(C)(C)CC2)cc1", "IC50": 250},
      {"smiles": "CCCn1cnc2c3c(c4ccccc4c21)OC(C)(C)CC3", "IC50": 99.7},
      {"smiles": "CCCCCCCn1cnc2c3ccccc3c3c(c21)CCC(C)(C)O3", "IC50": 99},
      {"smiles": "CCCCCCCCCCCCn1cnc2c3ccccc3c3c(c21)CCC(C)(C)O3", "IC50": 192},
      {"smiles": "CCCCCn1cnc2c3c(c4ccccc4c21)OC(C)(C)CC3", "IC50": 92.7}
    ]},
    {"system": "not listed separately", "experiment": "Selectivity index, ratio of LC50 for Swiss mouse peritoneal macrophages to IC50 for bloodstream trypomastigote stage of Trypanosoma cruzi Y", "format": "toxicity", "conditions": "read-out: Ratio LC50/IC50", "in_short": "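Y strain bloodstream trypomastigotes at 5 × 10^6 cells/ml in DME plus 10% blood, mixed 1:1 with compound at twice the final concentration, 24 h at 4 °C, counted; IC50 = 50% lysis. […] Index = LC50/IC50. DMSO final ≤0.1%.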", "values": [
      {"smiles": "CCCCCCn1cnc2c3c(c4ccccc4c21)OC(C)(C)CC3", "selectivity ratio": 2.7},
      {"smiles": "CCCCCCn1cnc2c3ccccc3c3c(c21)CCC(C)(C)O3", "selectivity ratio": 13.4}
    ]},
    {"system": "Trypanosoma cruzi", "experiment": "Potency index, ratio of benznidazole IC50 to test compound IC50 for bloodstream trypomastigote stage of Trypanosoma cruzi Y", "format": "functional", "conditions": "not given", "values": [
      {"smiles": "CCCCCCn1cnc2c3c(c4ccccc4c21)OC(C)(C)CC3", "Ratio IC50": 2.2},
      {"smiles": "CCCCCCn1cnc2c3ccccc3c3c(c21)CCC(C)(C)O3", "Ratio IC50": 3.2}
    ]}
  ]
}
